Source: ChEMBL document CHEMBL4000155, “Synthesis and Antileukemic Activities of Piperlongumine and HDAC Inhibitor Hybrids against Acute Myeloid Leukemia Cells” (J Med Chem, 2016)
Calls of active or inactive are those of the source. The calls are words filed in the database; no cut-off is given here.

Key:
U-937 [1] = assay: Effect on SAHA-induced apoptosis in p53 null human U937 cells assessed as decrease in XIAP expression level by measuring ratio of XIAP to beta-actin level at 2 uM after 24 hrs by Western blot analysis relative to control; type: functional
How it was run: (§1)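 U937 cells treated 24 h, alone or PL+SAHA. Whole-cell lysates (protease/phosphatase inhibitors) immunoblotted for γH2AX, CHK1, RAD51, Bim and XIAP. Band densitometry normalised to β-actin, then expressed as fold change relative to the untreated control.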

OCI-AML-3 = assay: Antiproliferative activity against human OCI-AML3 cells after 72 hrs in presence of SAHA by MTT assay; type: functional, cell-based; settings: OCI-AML-3, 72 h
How it was run: (§2)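 AML cell lines grown in RPMI 1640 with 10% FBS (20% for MOLM-13), 2 mM L-glutamine and penicillin/streptomycin at 37 °C, 5% CO2. Ara-C-resistant HL-60 and CMK sublines came from stepwise cytarabine selection and were kept in 600 nM or 300 nM cytarabine respectively. Cells were treated 72 h. MTT 0.05 mg/mL, 3 h at 37 °C, DMSO solubilization, absorbance at 570 nm. IC50 given ± SEM.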

U-937 [2] = assay: Cytotoxicity against p53 null human U937 cells assessed as decrease in cell viability at 0.5 to 5 uM after 24 hrs in presence of SAHA by MTT assay; type: functional, cell-based
How it was run: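 MCF-10A (DMEM/F12, 5% horse serum, hydrocortisone, cholera toxin, insulin, EGF) and U937 (RPMI 1640, 10% FBS) were exposed to 0.5–5 μM, alone or PL+SAHA 1:1, for 24 h. MTT 0.05 mg/mL, 3 h at 37 °C, DMSO solubilization, A570. Viability given as mean ± SD of four to six independent experiments. DMSO <0.1% vehicle control.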

U-937 [3] = assay: Induction of apoptosis in p53 null human U937 cells at 1 uM after 24 hrs in presence of SAHA by annexin V-FITC/PI staining based flow cytometry; type: functional
How it was run: (§3)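 Cells treated 24 h, single agents or SAHA+PL at 1:1 (each drug at the stated concentration). Annexin V-FITC/PI kit staining, then flow cytometry, reported as % Annexin V+ cells. Three independent experiments in triplicate, with data from one representative experiment. DMSO <0.1% vehicle control.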

[4] = Antiproliferative activity against human CMS cells after 72 hrs in presence of SAHA by MTT assay; type: functional, cell-based; how it was run: as §2
U-937 [5] = assay: Induction of cell death in p53 null human U937 cells at 1 to 4 uM after 24 hrs by annexin V-FITC/PI staining based flow cytometry; type: functional
How it was run: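 Human U937 AML cells (p53 null) in RPMI 1640 with 10% FBS, 2 mM L-glutamine, penicillin/streptomycin, 37 °C, 5% CO2. Exposed 24 h to compound alone or with SAHA; vehicle DMSO < 0.1% v/v. Annexin V-FITC/PI staining and flow cytometry, reported as % Annexin V+ cells. Three independent experiments in triplicate; one representative shown. EC50 taken as concentration giving 50% Annexin V+ cells versus vehicle.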

HL-60 = assay: Antiproliferative activity against Ara-C resistant human HL60 cells after 72 hrs in presence of SAHA by MTT assay; type: functional, cell-based; settings: HL-60, 72 h; how it was run: as §2
U-937 [6] = assay: Induction of cell death in p53 null human U937 cells assessed as combination index at 2 to 4 uM after 24 hrs in presence of SAHA by annexin V-FITC/PI staining based flow cytometry; type: functional
How it was run: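 Cells given SAHA and PL alone or together at 1:1 ratio for 24 h, then Annexin V-FITC/PI staining and flow cytometry. Combination index computed from the % Annexin V+ data; CI < 1 synergistic, = 1 additive, > 1 antagonistic. Triplicates, three independent experiments.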

U-937 [7] = assay: Effect on SAHA-induced DNA damage in p53 null human U937 cells assessed as increase in gammaH2AX expression level by measuring ratio of gammaH2AX to beta-actin level at 2 uM after 24 hrs by Western blot analysis relative to control; type: functional; how it was run: as §1
MOLM-13 [8] = assay: Induction of apoptosis in human MOLM13 cells harboring wild type p53/FLT3-ITD mutant at 4 uM after 24 hrs in presence of SAHA by annexin V-FITC/PI staining based flow cytometry; type: functional; how it was run: as §3
U-937 [9] = assay: Induction of apoptosis in p53 null human U937 cells at 2 uM preincubated with NAC for 3 hrs followed by compound addition measured after 24 hrs in presence of SAHA by annexin V-FITC/PI staining based flow cytometry; type: functional, cell-based
How it was run: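 U937 cells preincubated 3 h with 3 mM NAC or vehicle and washed with PBS to remove excess NAC. Then drug alone or with SAHA for 24 h. Apoptosis scored as % Annexin V+ by Annexin V-FITC/PI flow cytometry; vehicle DMSO < 0.1% v/v.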

MOLM-13 [10] = assay: Induction of apoptosis in human MOLM13 cells harboring wild type p53/FLT3-ITD mutant at 4 uM after 24 hrs by annexin V-FITC/PI staining based flow cytometry; type: functional; how it was run: as §3
[11] = Chemical stability of the compound in pH 7.4 phosphate buffer at 50 uM incubated up to 4 hrs in presence of GSH by HPLC analysis; type: physicochemical; settings: pH 7.4, 4 h
How it was run: (§4)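 Compound at 50 μM incubated with or without 5 mM GSH in phosphate buffer pH 7.4 at 37 °C for up to 4 h. Mixtures analysed by HPLC with water/0.1% formic acid/10% methanol versus 0.1% formic acid in acetonitrile, 0.5 mL/min, 10–80% B gradient over 18 min.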

[12] = Chemical stability of the compound in pH 7.4 phosphate buffer at 50 uM incubated up to 4 hrs in absence of GSH by HPLC analysis; type: physicochemical; settings: pH 7.4, 4 h; how it was run: as §4
U-937 [13] = assay: Induction of apoptosis in p53 null human U937 cells at 0.25 uM after 24 hrs by annexin V-FITC/PI staining based flow cytometry; type: functional; how it was run: as §3
U-937 [14] = assay: Induction of apoptosis in p53 null human U937 cells assessed as PARP-1 cleavage after 24 hrs by Western blot analysis; type: functional, cell-based
How it was run: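 U937 cells exposed for 24 h. Lysates with protease/phosphatase inhibitors were separated by SDS-PAGE, transferred to PVDF and probed for PARP and cleaved caspase-3, with β-actin as loading control.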

MOLM-13 [15] = assay: Induction of cell death in human MOLM13 cells harboring wild type p53/FLT3-ITD mutant after 24 hrs by annexin V-FITC/PI staining based flow cytometry; type: functional
How it was run: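 MOLM-13 (p53 wt, FLT3-ITD) kept in RPMI 1640 with 20% FBS, 2 mM L-glutamine, penicillin/streptomycin, 37 °C, 5% CO2. Treated 24 h; vehicle DMSO < 0.1% v/v. Annexin V-FITC/PI flow cytometry, % Annexin V+ cells. Three independent experiments in triplicate; one representative shown. EC50 is the concentration giving 50% Annexin V+ cells relative to vehicle.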

MOLM-13 [16] = assay: Induction of apoptosis in human MOLM13 cells harboring wild type p53/FLT3-ITD mutant at 1 uM after 24 hrs by annexin V-FITC/PI staining based flow cytometry; type: functional; how it was run: as §3
MDA-MB-231 = assay: Antiproliferative activity against human MDA-MB-231 cells after 24 hrs by MTT assay; type: functional, cell-based; settings: MDA-MB-231, 24 h

Row | SMILES | Ratio (U-937 [1]) | IC50 (OCI-AML-3) | Activity (U-937 [2]) | Activity (U-937 [3]) | IC50 [4] | Activity (U-937 [5]) | IC50 (HL-60) | CI (U-937 [6]) | Ratio (U-937 [7]) | Activity (MOLM-13 [8]) | Activity (U-937 [9]) | Activity (MOLM-13 [10]) | Stability [11] | Stability [12] | Activity (U-937 [13]) | Activity (U-937 [14]) | Activity (MOLM-13 [15]) | Activity (MOLM-13 [16]) | IC50 (MDA-MB-231)
1 | COc1cc(/C=C/C(=O)N2CCC=CC2=O)cc(OC)c1OC [PIPLARTINE] | 0.6 | 1110 nM | Active | 6.2% | 1040 nM | Active | 1130 nM | <0.9 | 4.1 | 77.5% | inactive |  |  |  |  |  |  |  | 
2 | COc1cc(/C=C/C(=O)N2CCC=CC2=O)cc(OC)c1OCCCCCCC(=O)NO |  |  |  |  |  |  |  |  |  |  |  | 80.3% | Stable | Stable | inactive | Dose-dependent effect | Dose-dependent effect | 24.6% | 382 nM
